One may read the CC50 as the concentration at which the toxic effect on the cells reaches its halfway point. Higher therefore signals lower toxicity to the cells. The IC50 is the concentration at which inhibition is half-maximal. Lower therefore signals greater potency.

Among the data in ChEMBL document CHEMBL1150245, “1-Aryl-2-dimethylaminomethyl-2-propen-1-one hydrochlorides and related adducts: A quest for selective cytotoxicity for malignant cells” (Bioorg Med Chem, 2008) are CC50, IC50 and Activity values, retold here.

Activity calls are given as the source filed them. The rule behind the calls is not given here.

In data set [1] the test system is HL-60. As to the kind of experiment: Cytotoxicity against human HL60 cells. Format: functional. The gist of the method: (§1)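 CC50 is the concentration killing 50% of cells, tested up to a highest concentration of 400 μM. Each value is the average of two independent determinations.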
A short description of data set [2]: Cytotoxicity against human HGF cells. Format: cell-based. The gist of the method: as §1
Data set [3] in a line: Cytotoxicity against human HPLF cells. Format: cell-based. The method, boiled down:
as §1

The nature of data set [4]: Cytotoxicity against human HPC cells. Format: cell-based. The gist of the method:
as §1

Data set [5] deals with RPMI-8226. The data set is described as follows: Cytotoxicity against human RPMI8226 cells. Format: functional, cell-based. The method, boiled down: (§2)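 Part of a human tumour cell line panel screen run by a literature procedure with compounds at 10−8–10−4 M. GI50 is the concentration giving 50% growth inhibition. Where 50% inhibition was not reached at 100 μM, 100 μM was used as the value.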

Data set [6] concerns CCRF-CEM. The data set is described as follows: Cytotoxicity against human CCRF-CEM cells. The class given is functional, cell-based. The method, boiled down: as §2
Data set [7] deals with HSC-2. As to the kind of experiment: Cytotoxicity against human HSC2 cells. Format: functional. The method, boiled down:
as §1

For data set [8], the system named is HSC-4. The data set is described as follows: Cytotoxicity against human HSC4 cells. Format: functional. The method, boiled down: as §1
Data set [9] in a line: Cytotoxicity against human Molt4/C8 cells after 72 hrs. The class given is functional, cell-based. Conditions: MOLT-4, 72 h. The method, boiled down:
(§3)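 Human transformed T-lymphocytes exposed to a range of compound concentrations at 37 °C for 72 h. IC50 is the concentration giving 50% inhibition of cell growth.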

Data set [10] deals with L1210. As to the kind of experiment: Cytotoxicity against mouse L1210 cells after 48 hrs. The settings on record: L1210, 48 h.
In data set [11] the test system is CCRF-CEM. As to the kind of experiment: Cytotoxicity against human CEM cells after 72 hrs. Format: functional, cell-based. The method, boiled down:
as §3

Data set [12] relates to K562. As to the kind of experiment: Cytotoxicity against human K562 cells. The class given is functional, cell-based. The method, boiled down: as §2
Data set [13] concerns SR. As to the kind of experiment: Cytotoxicity against human SR cells. The class given is cell-based. The method, boiled down: as §2
Data set [14] relates to L1210. The data set is described as follows: Cytotoxicity against mouse L1210 cells after 72 hrs. Conditions: L1210, 72 h. The class given is functional, cell-based.
The test system of data set [15] is HL-60. The data set is described as follows: Induction of apoptosis assessed as activation of caspase 9 activity in human HL60 cells after 4 hrs. Format: functional, cell-based. The gist of the method:
(§4)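 Caspase activation measured in neoplastic cells seeded at 4 × 10^4 cells and incubated with compound for 4 h. Each value is the mean of two or three experiments.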

Data set [16] relates to HL-60. The data set is described as follows: Induction of apoptosis in human HL60 cells after 6 hrs. The class given is functional, cell-based. The gist of the method: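 Apoptosis read out as DNA fragmentation. 5 × 10^5 cells were incubated for 6 h with 0.5, 1, 2, 4, 8 or 16 μM compound. DNA was run alongside a molecular weight marker and scored for an internucleosomal ladder versus a smear. The experiment was repeated.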

Data set [17] relates to HL-60. As to the kind of experiment: Induction of apoptosis assessed as activation of caspase 8 activity in human HL60 cells after 4 hrs. Format: functional, cell-based. The gist of the method:
as §4

The test system of data set [18] is HL-60. As to the kind of experiment: Induction of apoptosis assessed as activation of caspase 3 activity in human HL60 cells after 4 hrs. Format: functional, cell-based. The gist of the method: as §4
For data set [19], the system named is HSC-2. The data set is described as follows: Induction of apoptosis assessed as activation of caspase 3 activity in human HSC2 cells after 4 hrs. Format: functional, cell-based. The method, boiled down: as §4

For `N[C@@H](Cc1ccc(N(CCCl)CCCl)cc1)C(=O)O` [MELPHALAN], the CC50 in data set [1] is 6 µM; in data set [2], greater than 200 µM; in [3] it was greater than 200 µM; in [4], greater than 200 µM; in data set [7] it was 35 µM; in data set [8], 81 µM. Moreover, the IC50 in data set [5] stood at 66.1 µM; in data set [6], 6.17 µM.

`Cc1ccc(C(=O)C(CO)CN(C)C)cc1` (configuration not stated): the CC50 in data set [1] was less than 3.1 µM; in data set [2] it was 4.9 µM; in [3] it was 9.8 µM; in data set [4], 5.7 µM; in data set [7], 6.3 µM; in data set [8], 5.8 µM. Moreover, the IC50 in [9] came to 21 µM; in data set [10], 6.55 µM; in data set [11] it was 8.22 µM.

For `COc1ccc(C(=O)C(CO)CN(C)C)cc1` (configuration not stated), the CC50 in data set [1] is 0.46 µM; in data set [2], 4 µM; in [3], 4.9 µM; in [4], 5.3 µM; in [7], 2.5 µM; in data set [8], 5.2 µM. Further, the IC50 was 4.9 µM in [9]; 0.49 µM in [12]; 20 µM in data set [5]; 1.57 µM in [10]; 1.15 µM in data set [11].

`CN(C)CC(CO)C(=O)c1ccccc1` (configuration not stated): the CC50 in data set [1] is 0.41 µM; in [2], 4.4 µM; in data set [3], 5.2 µM; in [4], 5.5 µM; in [7], 5.2 µM; in [8], 6.5 µM. Also, the IC50 in data set [9] worked out at 5.84 µM; in data set [10] it was 1.65 µM; in data set [11] it was 1.42 µM.

For the compound `C=C(CN(C)C)C(=O)c1ccccc1`, the CC50 in data set [1] amounted to 12 µM; in data set [2] it was 26 µM; in [3] it was 52 µM; in data set [4], 31 µM; in data set [7] it was 29 µM; in [8], 33 µM. The IC50 in data set [13] amounted to 0.55 µM; in [9], 146 µM; in data set [12], 2.19 µM; in data set [5], 1.91 µM; in [6] it was 0.4 µM; in [14], 52.2 µM. Further, half-maximal inhibition in data set [11] (IC50) was put at 65.6 µM.

For the compound `C=C(CN(C)C)C(=O)c1ccc([N+](=O)[O-])cc1`, the CC50 in [1] amounted to 1.6 µM; in data set [2], 19.3 µM; in data set [3] it was 26 µM; in data set [4] it was 30 µM; in [7], 8.2 µM; in data set [8] it was 19 µM. Moreover, the values for the IC50 in data set [9], in [10] and in data set [11] were 8.95 µM, 8.61 µM and 7.91 µM, respectively.

`C=C(CN(C)C)C(=O)c1ccc(Cl)cc1`: the CC50 was less than 3.1 µM in data set [1]; 6.1 µM in [2]; 9.2 µM in data set [3]; 6 µM in data set [4]; 5.1 µM in data set [7]; 6.4 µM in data set [8]. The IC50 in [13] is 3.98 µM; in data set [9], 30.2 µM; in [12], 3.47 µM; in data set [6], 3.31 µM; in data set [10], 26.5 µM; in data set [11] it was 32.6 µM.

Take `CN(C)CC(CSCCO)C(=O)c1ccc([N+](=O)[O-])cc1` (configuration not stated): the CC50 was determined as 353 µM in data set [1]; 390 µM in data set [2]; 400 µM in [3]; 400 µM in [4]; 165 µM in data set [7]; 264 µM in data set [8]. For the same compound, the IC50 in data set [13] is greater than 100 µM; in [9], greater than 500 µM; in data set [12] it was greater than 100 µM; in data set [5], 38 µM; in data set [6], greater than 100 µM; in [10] it was greater than 500 µM. In data set [11], this compound came in with an IC50 greater than 500 µM.

Take `CN(C)CC(CO)C(=O)c1ccc([N+](=O)[O-])cc1` (configuration not stated): the CC50 in data set [1] came to 35 µM; in data set [2], 271 µM; in data set [3], 176 µM; in [4] it was 227 µM; in data set [7], 73 µM; in [8], 99 µM. Besides, the IC50 in data set [9] came out at 36.8 µM; in data set [10], 42.6 µM; in data set [11], 12.2 µM.

Turning to `CN(C)CC(CO)C(=O)c1ccc(Cl)cc1` (configuration not stated), the CC50 in data set [1] is less than 3.1 µM; in data set [2], 5.8 µM; in data set [3], 12 µM; in [4], 5.4 µM; in [7], 6 µM; in data set [8] it was 8 µM. The half-maximal inhibitory concentration (IC50) in [13] came out at 0.63 µM; in data set [9], 30.9 µM; in data set [12], 0.33 µM; in data set [6] it was 0.32 µM; in data set [10], 22 µM; in data set [11], 33.1 µM.

As to `C=C(CN(C)C)C(=O)c1ccc(C)cc1`, the CC50 was determined as 0.45 µM in data set [1]; 6.1 µM in [2]; 8.1 µM in data set [3]; 6.9 µM in data set [4]; 3.4 µM in data set [7]; 7.6 µM in [8]. The results for the IC50 in data set [9], in data set [10] and in data set [11] were 35.5 µM, 11.1 µM and 11.4 µM, respectively.

In the case of `C=C(CN(C)C)C(=O)c1ccc(OC)cc1`, the CC50 in data set [1] was less than 3.4 µM; in data set [2], 6.8 µM; in data set [3], 9.2 µM; in [4], 5.1 µM; in data set [7], 5.9 µM; in data set [8], 6.1 µM. Also, the result in data set [15], in data set [16], in data set [17], in data set [18] and in [19] was Active. For the same compound, the IC50 in data set [13] amounted to 14.5 µM; in data set [9] it was 21.3 µM; in data set [12] it was 1.05 µM; in data set [5], 21.4 µM; in [6], 0.37 µM; in data set [14], 5.08 µM. The IC50 in data set [11] was determined as 10.6 µM.
